Laboratory results taken from PMC9046076 (International Journal for Parasitology: Drugs and Drug …, 2022).
Where two headings read alike, the source gives them in different places.

Assays:
[1] = tested on: T. gondii type I RH strain; experiment: In vitro T. gondii type I RH; type: cell-based, Toxoplasma gondii; settings: for IC50: Toxoplasma gondii, HFF; for reduction of T. gondii parasite growth: 11 μM, added immediately after infection, 48 h, HFF cells; for SI T. gondii (selectivity index): SI = IC50 HCT-8 (or HFF)/IC50 parasite (at 0 h p.i.)
How it was run: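 Single-concentration screen: confluent HFF monolayers in IMDM were infected with about 5 × 10³ RH-YFP tachyzoites per well, and test compound (11 μM final, in DMSO) was added immediately. Controls were atovaquone at 0.5 μM, DMSO vehicle and uninfected background wells. After 48 h at 37 °C with 5% CO₂, YFP was quantified from 9 thresholded 20× images per well. Percent inhibition was taken against DMSO; triplicates, repeated at least thrice.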

[2] = WST-1 cytotoxicity assay in uninfected HCT-8 cells; type: cell-based; settings: human
How it was run: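 HCT-8 cells (5 × 10⁴/well) were grown overnight at 37 °C, 5% CO₂ in phenol-red-free RPMI-1640 with added glucose, bicarbonate, pyruvate and 10% heat-inactivated FBS. They were treated with test compound (20 μM screen or dose range) or DMSO for 48 h. WST-1 was then added for 1 h at 37 °C in the dark, and absorbance read at 440 nm (reference 690 nm). % toxicity = (OD_DMSO − OD_compound)/OD_DMSO × 100. IC50 by nonlinear regression of triplicate means.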

C. parvum AUCP-1 isolate = experiment: In vitro C. parvum growth inhibition in HCT-8 cells, immunofluorescence assay; type: cell-based, Cryptosporidium parvum; settings: for IC50: Cryptosporidium parvum; for SI C. parvum (selectivity index): SI = IC50 HCT-8 (or HFF)/IC50 parasite (at 0 h p.i.)
How it was run: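 Confluent HCT-8 monolayers in supplemented RPMI-1640 infected with 10⁵ freshly excysted sporozoites per well. […] After 72 h, cells were fixed in methanol-acetic acid (9:1), permeabilised, blocked with 5% goat serum and stained overnight at 4 °C with fluorescein anti-C. parvum antibody. Imaged at 20×, triplicates, three assays, nonlinear regression IC50; SI = host-cell IC50/parasite IC50 (0 h p.i.).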

[3] = WST-1 cytotoxicity assay in uninfected HFF cells; type: cell-based; settings: human
[4] = tested on: T. gondii type II ME49 strain; experiment: In vitro T. gondii type II ME49; type: cell-based; settings: Toxoplasma gondii, HFF, 48 h, read-out: IC50 against T. gondii Type II (ME49) in HFF cells
[5] = tested on: T. gondii Type II (ME49) cysts in rats' brains; type: in vivo, Toxoplasma gondii; settings: JS-2-41 3 mg/kg; for reduction in the number of Toxoplasma cysts in the brain: infected rats, 14 days of treatment, JS-2-44 4 mg/kg i.p.; for decrease in brain cysts compared to untreated rats: male Brown Norway rats, i.p. daily for 14 days, JS-2-44 4 mg/kg
How it was run: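 Male Brown Norway rats, 4 weeks old, were acclimatised 7 days, then inoculated i.m. with 5 × 10⁴ ME49 tachyzoites in 0.1 ml PBS. Once brain cysts were confirmed in two untreated rats, groups (n = 3) received daily i.p. test compound or atovaquone (5 mg/kg) in 0.2 ml 5% DMSO/PBS for 2 weeks; untreated rats got vehicle. Brains were homogenised in 5 ml PBS, cysts counted in 50 μl on 3 slides (10×) and scaled to total volume. One-way ANOVA with Dunnett.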

[6] = read-out: Parasite IC50 T. gondii 0h p.i
[7] = read-out: Parasite IC50 T. gondii 2h p.i
[8] = HCT-8, read-out: Parasite IC50 C. parvum 0h p.i
[9] = HCT-8, read-out: Parasite IC50 C. parvum 2h p.i

Compound | IC50 [1, 6] | IC50 [1, 7] | IC50 at 48 h [2] | IC50 (C. parvum AUCP-1 isolate; [8]) | IC50 (C. parvum AUCP-1 isolate; [9]) | SI C. parvum (selectivity index) (C. parvum AUCP-1 isolate) | reduction of T. gondii parasite growth [1] | IC50 at 48 h [3] | also measured
O=C1C(O)=C([C@H]2CC[C@H](c3ccc(Cl)cc3)CC2)C(=O)c2ccccc21 [ATQ, atovaquone, reference compound] | 0.084 µM | 0.087 µM | – | – | – | – | – | – | –
C#CC(C)(C)NC(=O)c1cc2c(Cl)cc(Cl)cc2[nH]1 [JS-2-22, 4,6-Dichloro-N-(2-methylbut-3-yn-2-yl)-1H-indole-2-carboxamide] | – | – | 101 µM | 12.3 µM | 12.5 µM | 8.24 | – | – | –
CC(C)(NC(=O)c1cc2c(Cl)cc(Cl)cc2[nH]1)c1cn(Cc2cccc(Cl)c2)nn1 [JS-2-30, 4,6-Dichloro-N-(2-(1-(3-chlorobenzyl)-1H-1,2,3-triazol-4-yl)propan-2-yl)-1H-indole-2-carboxamide] | 5.43 µM | 6.32 µM | 193 µM | 5.05 µM | 5.86 µM | 38.16 | over 50% | 268 µM | –
CC(C)(NC(=O)c1cc2c(Cl)cc(Cl)cc2[nH]1)c1cn(Cc2ccc(Cl)c(Cl)c2)nn1 [JS-2-44, 4,6-Dichloro-N-(2-(1-(3,4-dichlorobenzyl)-1H-1,2,3-triazol-4-yl)propan-2-yl)-1H-indole-2-carboxamide] | 2.95 µM | 3.24 µM | 210 µM | 7.63 µM | 9.12 µM | 27.48 | – | 209 µM | IC50 [4]: 10.6 µM; reduction in the number of Toxoplasma cysts in the brain [5]: over 90%; decrease in brain cysts compared to untreated rats [5]: 10 fold
CC(C)(NC(=O)c1cc2c(F)cc(F)cc2[nH]1)c1cn(Cc2ccc(Cl)c(Cl)c2)nn1 [JS-2-43, N-(2-(1-(3,4-Dichlorobenzyl)-1H-1,2,3-triazol-4-yl)propan-2-yl)-4,6-difluoro-1H-indole-2-carboxamide] | – | – | 174 µM | – | – | – | – | – | –
CC(C)(NC(=O)c1cc2c(F)cc(F)cc2[nH]1)c1cn(C23CC4CC(CC(C4)C2)C3)nn1 [JS-2-19, N-(2-(1-(Adamantan-1-yl)-1H-1,2,3-triazol-4-yl)propan-2-yl)-4,6-difluoro-1H-indole-2-carboxamide] | 8.51 µM | 10.6 µM | – | – | – | – | over 50% | 108 µM | SI T. gondii (selectivity index) [1]: 12.66
CC(C)(NC(=O)c1cc2c(Cl)cc(Cl)cc2[nH]1)c1cn(Cc2ccccc2Cl)nn1 [JS-2-28, 4,6-Dichloro-N-(2-(1-(2-chlorobenzyl)-1H-1,2,3-triazol-4-yl)propan-2-yl)-1H-indole-2-carboxamide] | 11.6 µM | 19.2 µM | 233 µM | 8.32 µM | 8.59 µM | 28.05 | over 50% | 209 µM | –
c1ccc(-c2cn(C34CC5CC(CC(C5)C3)C4)nn2)cc1 [JS-2-40, 1-(Adamantan-1-yl)-4-phenyl-1H-1,2,3-triazole] | – | – | 135 µM | – | – | – | – | – | –
NC[C@@H]1O[C@H](O[C@H]2[C@@H](O)[C@H](O[C@@H]3[C@@H](O)[C@H](N)C[C@H](N)[C@H]3O[C@H]3O[C@H](CO)[C@@H](O)[C@H](O)[C@H]3N)O[C@@H]2CO)[C@H](N)[C@@H](O)[C@@H]1O [PMO, paromomycin, reference compound] | – | – | – | 220 µM | 227 µM | – | – | – | –
CC(C)(NC(=O)c1cc2c(Cl)cc(Cl)cc2[nH]1)c1cn(Cc2ccccc2)nn1 [JS-2-27, N-(2-(1-Benzyl-1H-1,2,3-triazol-4-yl)propan-2-yl)-4,6-dichloro-1H-indole-2-carboxamide] | – | – | 254 µM | 9.37 µM | 10.7 µM | 27.09 | – | – | –
CC(C)(NC(=O)c1cc2c(F)cc(F)cc2[nH]1)c1cn(Cc2ccccc2)nn1 [JS-2-18, N-(2-(1-Benzyl-1H-1,2,3-triazol-4-yl)propan-2-yl)-4,6-difluoro-1H-indole-2-carboxamide] | – | – | 205 µM | – | – | – | – | – | –
C#CC(C)(C)NC(=O)c1cc2c(F)cc(F)cc2[nH]1 [JS-2-15, 4,6-Difluoro-N-(2-methylbut-3-yn-2-yl)-1H-indole-2-carboxamide] | – | – | 109 µM | – | – | – | – | – | –
CC1(C)COC(c2ccc(-c3cn(C45CC6CC(CC(C6)C4)C5)nn3)cc2)OC1 [JS-2-41, 1-(Adamantan-1-yl)-4-(4-(5,5-dimethyl-1,3-dioxan-2-yl)phenyl)-1H-1,2,3-triazole] | 1.94 µM | 2.15 µM | – | – | – | – | over 50% | 168 µM | IC50 [4]: 1.5 µM; reduction in the number of Toxoplasma cysts in the brain [5]: over 90%; decrease in brain cysts compared to untreated rats [5]: 10 fold
CC(C)(NC(=O)c1cc2c(Cl)cc(Cl)cc2[nH]1)c1cn(C23CC4CC(CC(C4)C2)C3)nn1 [JS-2-31, N-(2-(1-(Adamantan-1-yl)-1H-1,2,3-triazol-4-yl)propan-2-yl)-4,6-dichloro-1H-indole-2-carboxamide] | 7.88 µM | 12.1 µM | – | – | – | – | over 50% | 135 µM | SI T. gondii (selectivity index) [1]: 17.15
CC(C)(NC(=O)c1cc2c(F)cc(F)cc2[nH]1)c1cn(Cc2ccccc2Cl)nn1 [JS-2-25, N-(2-(1-(2-Chlorobenzyl)-1H-1,2,3-triazol-4-yl)propan-2-yl)-4,6-difluoro-1H-indole-2-carboxamide] | – | – | 107 µM | – | – | – | – | – | –
